Each block holds one compound with its values, some of them ahead of it. Calls of active or inactive are those of the source. The rule behind the calls is not given here.
How the values were obtained:
MDA-MB-231 [1] = assay: (§1) Ex vivo antitumor activity against human MDA-MB-231 cells co-cultured with neonatal Swiss mouse bone in BGJb medium assessed as inhibition of tumor growth at 5 uM administered simultaneously with cancer cells measured on day 7 post treatment by Gaussia luciferase reporter gene assay relative to control; type: functional
How it was run: (§2)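 Calvariae from […] Swiss mouse pups were punched into 4 or 5 mm disks. Each was seeded with 1 x 10^4 tumor cells (lentiviral secreted Gaussia luciferase/GFP-blasticidin, FACS-sorted GFP+) in BGJb plus 10% fetal calf serum at 37°C, 5% CO2. After 24 h bones moved to fresh wells; medium changed every 2 days. Conditioned-medium luciferase read as RLU. Biological triplicate, mean ± SD, Welch's t-test.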

MDA-MB-231 [2] = assay: Antiinvasive activity in human MDA-MB-231 cells assessed as inhibition of cell invasion at 5 uM by boyden chamber method relative to control; type: functional
MDA-MB-231 [3] = assay: (§3) Ex vivo antitumor activity against human MDA-MB-231 cells co-cultured with neonatal Swiss mouse bone in BGJb medium assessed as inhibition of tumor growth at 5 uM administered on day 2 post cancer cells addition measured on day 5 post treatment by Gaussia luciferase reporter gene assay relative to control; type: functional; how it was run: as §2
MDA-MB-231 [4] = assay: as §1, with “5” for “7”; type: functional; how it was run: as §2
MDA-MB-231 [5] = assay: as §3, with “day 7” for “day 5”; type: functional; how it was run: as §2
MIA PaCa-2 [6] = assay: Cytotoxicity against human MIAPaCa2 cells after 24 hrs; type: cell-based; conditions: mia paca-2, 24 h
NCI-H460 [7] = assay: Cytotoxicity against human NCI-H460 cells after 24 hrs; type: cell-based; conditions: nci-h460, 24 h
MDA-MB-231 [8] = assay: Antimigratory activity in human MDA-MB-231 cells at 10 uM after 9 hrs by wound healing assay; type: functional, cell-based
How it was run: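 Confluent monolayers in 12-well plates were scratched with a micropipette tip, washed, then cultured in complete medium with compound. Gap width between wound edges was measured by microscopy in three random regions right after wounding and at 6 and 9 h.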

Bone [9] = assay: Down regulation of RANKL expression in neonatal Swiss mouse calvariae bone co-cultured with human MDA-MB-231 cells measured on day 7 post treatment by SYBR green-dye based RT-qPCR analysis; type: functional, tissue-based; conditions: Bone element
How it was run: (§4)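 Calvarial disk cultures ([…] Swiss pups) in BGJb plus 10% fetal calf serum were PBS-washed at day 7 and bead-homogenized in Qiazol. Aqueous-phase RNA was isolated, reverse-transcribed and run in triplicate real-time PCR with species-specific primers. Expression was normalized to ribosomal protein L32 mRNA. n = 3 or 4 cultures, ANOVA.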

Bone [10] = assay: Effect on TRAP expression in neonatal Swiss mouse calvariae bone measured on day 7 post treatment by SYBR green-dye based RT-qPCR analysis; type: functional, tissue-based; conditions: Bone element; how it was run: as §4
U-87 MG [11] = assay: Antiinvasive activity in human U87 cells at 5 uM by boyden chamber method; type: functional, cell-based; conditions: U-87MG ATCC
MDA-MB-231 [12] = assay: Effect on CTGF expression in human MDA-MB-231 cells co-cultured with neonatal Swiss mouse calvariae bone measured on day 7 post treatment by SYBR green-dye based RT-qPCR analysis; type: functional, cell-based; how it was run: as §4
Bone [13] = assay: Effect on osteocalcin expression in neonatal Swiss mouse calvariae bone co-cultured with human MDA-MB-231 cells measured on day 7 post treatment by SYBR green-dye based RT-qPCR analysis; type: functional, tissue-based; conditions: Bone element; how it was run: as §4
MDA-MB-231 [14] = assay: Cytotoxicity against human MDA-MB-231 cells at 12.5 uM after 3 days by MTS assay; type: cell-based; conditions: mda-mb-231, 72 h
[15] = Inhibition of angiogenesis in human HRMEC assessed as inhibition of endothelial cell tube formation up to 10 uM after 8 hrs by microscopic analysis
How it was run: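 Primary human retinal microvascular endothelial cells were grown on Matrigel in complete medium for 8 h, then tubule formation was measured. Significance was assessed by ANOVA.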

MIA PaCa-2 [16] = assay: Antiinvasive activity in human MIAPaCa2 cells at 5 uM by boyden chamber method; type: functional, cell-based
Bone [17] = assay: Down regulation of TRAP expression in neonatal Swiss mouse calvariae bone co-cultured with human MDA-MB-231 cells measured on day 7 post treatment by SYBR green-dye based RT-qPCR analysis; type: functional, tissue-based; conditions: Bone element; how it was run: as §4
MDA-MB-231 [18] = assay: Effect on CCL2 expression in human MDA-MB-231 cells co-cultured with neonatal Swiss mouse calvariae bone measured on day 7 post treatment by SYBR green-dye based RT-qPCR analysis; type: functional, cell-based; how it was run: as §4
MDA-MB-231 [19] = assay: Down regulation of ENPP1 expression in human MDA-MB-231 cells co-cultured with neonatal Swiss mouse calvariae bone measured on day 7 post treatment by SYBR green-dye based RT-qPCR analysis relative to control; type: functional; how it was run: as §4
MDA-MB-231 [20] = assay: Cytotoxicity against human MDA-MB-231 cells at 0.625 to 5 uM after 24 hrs; type: cell-based; conditions: mda-mb-231, 24 h
MDA-MB-231 [21] = assay: Down regulation of CDH11 expression in human MDA-MB-231 cells co-cultured with neonatal Swiss mouse calvariae bone measured on day 7 post treatment by SYBR green-dye based RT-qPCR analysis
MDA-MB-231 [22] = assay: Antiinvasive activity in human MDA-MB-231 cells by boyden chamber method; type: functional, cell-based
MDA-MB-231 [23] = assay: Upregulation of Fas expression in human MDA-MB-231 cells co-cultured with neonatal Swiss mouse calvariae bone measured on day 7 post treatment by SYBR green-dye based RT-qPCR analysis; type: functional, cell-based; how it was run: as §4
MDA-MB-231 [24] = assay: Down regulation of IL-8 expression in human MDA-MB-231 cells co-cultured with neonatal Swiss mouse calvariae bone measured on day 7 post treatment by SYBR green-dye based RT-qPCR analysis; type: functional, cell-based; how it was run: as §4
MDA-MB-231 [25] = assay: Upregulation of BCL2L1 expression in human MDA-MB-231 cells co-cultured with neonatal Swiss mouse calvariae bone measured on day 7 post treatment by SYBR green-dye based RT-qPCR analysis; type: functional, cell-based; how it was run: as §4
MDA-MB-231 [26] = assay: Down regulation of CCN3 expression in human MDA-MB-231 cells co-cultured with neonatal Swiss mouse calvariae bone measured on day 7 post treatment by SYBR green-dye based RT-qPCR analysis relative to control; type: functional; how it was run: as §4
MDA-MB-231 [27] = assay: Effect on ICAM expression in human MDA-MB-231 cells co-cultured with neonatal Swiss mouse calvariae bone measured on day 7 post treatment by SYBR green-dye based RT-qPCR analysis; type: functional, cell-based; how it was run: as §4
Bone [28] = assay: Effect on RANKL expression in neonatal Swiss mouse calvariae bone measured on day 7 post treatment by SYBR green-dye based RT-qPCR analysis; type: functional, tissue-based; conditions: Bone element; how it was run: as §4
MDA-MB-231 [29] = assay: Down regulation of FGF5 expression in human MDA-MB-231 cells co-cultured with neonatal Swiss mouse calvariae bone measured on day 7 post treatment by SYBR green-dye based RT-qPCR analysis; type: functional, cell-based; how it was run: as §4
NCI-H460 [30] = assay: Antiinvasive activity in human NCI-H460 cells at 5 uM by boyden chamber method; type: functional, cell-based
Bone [31] = assay: Effect on Col1A1 expression in neonatal Swiss mouse calvariae bone co-cultured with human MDA-MB-231 cells measured on day 7 post treatment by SYBR green-dye based RT-qPCR analysis; type: functional, tissue-based; conditions: Bone element; how it was run: as §4
U-87 MG [32] = assay: Cytotoxicity against human U87 cells after 24 hrs; type: cell-based; conditions: u-87mg atcc

SMILES: O=C1C2NN=C(c3ccc(Cl)cc3)C2C(c2ccc(C(F)(F)F)cc2)N1CCc1c[nH]c2ccccc12 (configuration not stated)
TGI (MDA-MB-231 [1]): Active
inhibition at 5 µM (MDA-MB-231 [2]): 90%
TGI (MDA-MB-231 [3]): Active
TGI (MDA-MB-231 [4]): Active
TGI (MDA-MB-231 [5]): Active

SMILES: Cc1ccc(N2C(=O)C3C(C(c4ccc(Cl)cc4)=NN3C)C2c2cccc(F)c2)cc1Br (configuration not stated)
TGI (MDA-MB-231 [1]): Active
inhibition at 5 µM (MDA-MB-231 [2]): > 70%
TGI (MDA-MB-231 [3]): Active
TGI (MDA-MB-231 [4]): Active
TGI (MDA-MB-231 [5]): Active

SMILES: O=C1C2NN=C(c3ccc(Cl)cc3)C2C(c2cccc(F)c2)N1c1cccc(Br)c1 (configuration not stated)
TGI (MDA-MB-231 [1]): Active
inhibition at 5 µM (MDA-MB-231 [2]): > 70%
TGI (MDA-MB-231 [3]): Active
TGI (MDA-MB-231 [4]): Active
TGI (MDA-MB-231 [5]): Active

Activity [15]: Not Active
IC50 (MDA-MB-231 [22]): 2600 nM
SMILES: O=C1C2NN=C(c3ccc(Cl)cc3)C2C(c2cccc(F)c2)N1CCc1c[nH]c2ccccc12 (configuration not stated)
Activity (MIA PaCa-2 [6]): Non-Toxic
Activity (NCI-H460 [7]): Non-Toxic
Activity (MDA-MB-231 [8]): inactive
Activity (Bone [9]): Active
Activity (Bone [10]): inactive
Activity (U-87 MG [11]): inactive
Activity (MDA-MB-231 [12]): inactive
Activity (Bone [13]): inactive
Activity (MDA-MB-231 [14]): Non-Toxic
TGI (MDA-MB-231 [1]): 60%
inhibition at 5 µM (MDA-MB-231 [2]): > 70%
Activity (MIA PaCa-2 [16]): Active
Activity (Bone [17]): Active
Activity (MDA-MB-231 [18]): inactive
Activity (MDA-MB-231 [19]): 90%
Activity (MDA-MB-231 [20]): Non-Toxic
TGI (MDA-MB-231 [3]): 53%
Activity (MDA-MB-231 [21]): Active
Activity (MDA-MB-231 [22]): Dose-dependent effect
Activity (MDA-MB-231 [23]): Active
Activity (MDA-MB-231 [24]): Active
Activity (MDA-MB-231 [25]): Active
Activity (MDA-MB-231 [26]): 90%
TGI (MDA-MB-231 [4]): 70%
Activity (MDA-MB-231 [27]): inactive
Activity (Bone [28]): Active
Activity (MDA-MB-231 [29]): inactive
Activity (NCI-H460 [30]): inactive
Activity (Bone [31]): inactive
Activity (U-87 MG [32]): Non-Toxic
TGI (MDA-MB-231 [5]): 36%

SMILES: O=C1C2C(C(c3ccc(Cl)cc3)=NN2C2CCCCC2)C(c2cccc(F)c2)N1CCc1c[nH]c2ccccc12 (configuration not stated)
TGI (MDA-MB-231 [1]): Active
inhibition (MDA-MB-231 [2]): inactive
TGI (MDA-MB-231 [3]): Active
TGI (MDA-MB-231 [4]): Active
TGI (MDA-MB-231 [5]): Active

SMILES: COc1cccc(C2=NNC3C(=O)N(CCc4c[nH]c5ccccc45)C(c4cccc(F)c4)C23)c1 (configuration not stated)
TGI (MDA-MB-231 [1]): >50%
inhibition at 5 µM (MDA-MB-231 [2]): 90%
TGI (MDA-MB-231 [3]): Active
TGI (MDA-MB-231 [4]): Active
TGI (MDA-MB-231 [5]): >50%

SMILES: COc1ccc(N2C(=O)C3NN=C(c4ccc(Cl)cc4)C3C2c2cccc(F)c2)cn1 (configuration not stated)
TGI (MDA-MB-231 [1]): Active
TGI (MDA-MB-231 [3]): Active
TGI (MDA-MB-231 [4]): Active
TGI (MDA-MB-231 [5]): Active

Source: ChEMBL document CHEMBL4308891, “Small molecules inhibit ex vivo tumor growth in bone” (Bioorg Med Chem, 2018)
